Laboratory results as given in PubChem BioAssay.
Results filed as inconclusive are left out. Activity calls are given as the source filed them.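 How the source made its calls, unless noted: active means inhibition over a set limit, the all-compound mean plus 3 SD, in both replicate runs; inconclusive means over that limit in just one replicate run; inactive means at or under that limit in both runs.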

How the values were obtained:
[1] = OD615 S. cerevisiae growth inhibition, permissive medium, pilot counter-assay, permissive growth control for S. cerevisiae lifespan shortening project (AID 705;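 active means growth inhibition above 25% in both replicates, a cutoff set 3 SD above the mean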); conditions: OD615, 24 h, at 10 µM, active compounds read high
Procedure, shortened: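 System: engineered DeaD yeast; Medium: permissive raffinose/galactose medium; Compound dosing: 10 µM single dose, 0.25% DMSO; Incubation: 4 h cell pre-growth, 24 h exposure at 30 °C; Technique: OD at 615 nm; Evaluation: growth inhibition from lowered OD615 after 24 h.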

[2] = Restrictive medium S. cerevisiae growth inhibition, OD615, pilot screen of yeast lifespan reduction project, restrictive growth control (AID 706;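 active means growth inhibition above a set limit, 3 SD over mean compound inhibition, in both replicates, cut at about 43% in these data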;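 further: modified DeaD lifespan yeast strain shifted to restrictive glucose medium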); conditions: OD615, 48 h, at 10 µM, active compounds read high
Procedure, shortened: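 Material: modified S. cerevisiae; buffer or medium: CSMM-D glucose medium; doses: one concentration, 10 µM final, 0.25% DMSO; incubation: 48 h compound exposure at 30 °C; detection: optical density at 615 nm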

[3] = viability gain of MRP-1-high H69AR cells under doxorubicin, pilot screen, MRP-1 activator project, CellTiter-Glo, duplicate (AID 807;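 active means viability increase at or above a cutoff of the median across tested compounds plus 3 SD, cut at about 8.5% in these data, passing the limit was not always enough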;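 further: compound pretreatment 18-22 h then 72 h combined with doxorubicin; 0% = doxorubicin alone and 100% = vehicle without doxorubicin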); conditions: H69AR viability with doxorubicin, CellTiter-Glo luminescence; at 10 µM; active compounds read high
[4] = growth suppression of beta-catenin knockout HCT116, pilot screen, human colon tumor cells (AID 823;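 active means cell viability at or below a set limit in both duplicate runs, the limit being the all-compound median minus 4 SD, cut at about 23% in these data, passing the limit was not always enough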;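 further: 0% = wells killed by 20 µM Hyamine and 100% = untreated DMSO cell wells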); conditions: CellTiter-Glo, 60 h, at 10 µM, active compounds read low
[5] = growth suppression of PTEN-deleted HCT116, pilot screen, cell-based, HCT116 clonal line, CellTiter-Glo (AID 824;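 active means viability at or below 27.92% in each of two runs, the all-compound median minus 4 SD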;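 further: 0% = 20 µM Hyamine control and 100% = vehicle cell control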); conditions: 60 h, at 10 µM, active compounds read low
[6] = inhibitors of the yeast RAM network, pilot screen, dse1pr::URA3 reporter, 5-FOA selection (AID 869);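 further: 0% = DMSO wells with no growth and 100% = 10 µM 1-NA-PP1 with full growth; RAM network block rescues cells from 5-FOA so hits raise OD615 growth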; conditions: S. cerevisiae dse1pr::URA3 5-FOA growth, OD615, 2 d; at 10 µM; active compounds read high; strain carries analog-sensitive mutant Cbk1 kinase
[7] = RAM signaling pathway blockade in yeast – S. cerevisiae, Pdr1DBD-CYC8 efflux-inhibited sensitized strain, primary screen (AID 1298;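 active means RAM network inhibition above 8.4% in each of two replicates, 3 SD over the compound average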;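 further: 0% = DMSO untreated cells without growth and 100% = 10 µM 1-NA-PP1 full growth; higher means more yeast growth rescued from 5-FOA killing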); conditions: S. cerevisiae cbk1-as DSE1-URA3 strain, 5-FOA growth OD615, 2 d; at 50 µM; active compounds read high

C#CC(C)(C)NC(=O)CSc1nc2c(c(=O)n(C)c(=O)n2C)n1CCCC
inactive: growth inhibition [1] -15.3% | growth inhibition [2] -13.7% | viability increase [3] 1.86% | viability [4] 102% | viability [5] 89.4% | inhibition [6] 2.11% | RAM network inhibition [7] 1.45%

CC(C)(Oc1ccc(Cl)cc1)C(=O)N1CCN(c2ccccn2)CC1
inactive: growth inhibition [1] -7.41% | growth inhibition [2] 3.08% | viability increase [3] -2.47% | viability [4] 70.7% | viability [5] 76.1% | inhibition [6] 0.32% | RAM network inhibition [7] -1.34%

c1ccc(N2CCN(c3ncnc4c3oc3ccccc34)CC2)cc1
inactive: growth inhibition [1] -16.2% | growth inhibition [2] 9.12% | viability increase [3] -0.47% | viability [4] 96% | viability [5] 100% | inhibition [6] -0.03% | RAM network inhibition [7] 8.18%

COc1cc(NC(=O)C2CCCC2)c(OC)cc1Cl
inactive: growth inhibition [1] -8.4% | growth inhibition [2] -12% | viability increase [3] -3.09% | viability [4] 81.9% | viability [5] 78.4% | inhibition [6] 1.02% | RAM network inhibition [7] -0.72%

CC(=O)Nc1ccc(S(=O)(=O)N2CCN(c3nc(NC4CCCC4)c4ccccc4n3)CC2)cc1
inactive: growth inhibition [1] 0.72% | growth inhibition [2] -1.39% | viability increase [3] -8.11% | inhibition [6] 1.15% | RAM network inhibition [7] 3.62%
active: viability [4] 1.42% | viability [5] 1.7%

CC(C)CCn1c(SCC(N)=O)nc2c1c(=O)n(C)c(=O)n2C
inactive: growth inhibition [1] -11.8% | growth inhibition [2] -14.9% | viability increase [3] 0.12% | viability [4] 103% | viability [5] 102% | inhibition [6] -0.76% | RAM network inhibition [7] 2%

COc1ccccc1-c1cc(C2CC2)nc(N)c1C#N
inactive: growth inhibition [1] -20.8% | growth inhibition [2] -19.3% | viability increase [3] -3.86% | viability [4] 94.7% | viability [5] 94.2% | inhibition [6] -0.08% | RAM network inhibition [7] 3.76%

CCC(C)NC(=O)CNC(=O)Cn1c(C)cc2ccccc2c1=O (stereo unspecified)
inactive: growth inhibition [1] -4.49% | growth inhibition [2] -8.84% | viability increase [3] -2.27% | viability [4] 102% | viability [5] 94.2% | inhibition [6] 0.04% | RAM network inhibition [7] 4.72%

CC(C)n1c(CCC(=O)O)ccc1-c1ccccc1
inactive: growth inhibition [1] 3.21% | growth inhibition [2] 4.49% | viability increase [3] -0.71% | viability [4] 96% | viability [5] 101% | inhibition [6] 0.285% | RAM network inhibition [7] 1.3%

COc1cc2[nH]c(=O)n(CCC(=O)NC3CCN(Cc4ccccc4)CC3)c(=O)c2cc1OC
inactive: growth inhibition [1] -0.585% | growth inhibition [2] -8.45% | viability increase [3] -1.84% | viability [4] 101% | viability [5] 94.3% | inhibition [6] 2.09% | RAM network inhibition [7] -0.53%

CCCCOc1ccc(CN2CCC(O)CC2)cc1
inactive: growth inhibition [1] -18.6% | growth inhibition [2] -6.13% | viability increase [3] -0.47% | viability [4] 90.9% | viability [5] 100% | inhibition [6] 1.06% | RAM network inhibition [7] 2.2%

COc1ccccc1N1CCN(C(=O)CCCCn2c(=O)[nH]c3ccsc3c2=O)CC1
inactive: growth inhibition [1] -4.33% | growth inhibition [2] 7.52% | viability increase [3] -2.84% | viability [4] 94% | viability [5] 88.5% | inhibition [6] 2.13% | RAM network inhibition [7] 5.16%

COc1ccc(C2CC(=O)C3=C(C2)NC(C)=C(C#N)C3c2ccc(N(C)C)cc2)cc1 (stereo unspecified)
inactive: growth inhibition [1] -6.35% | growth inhibition [2] 7.55% | viability increase [3] 0.06% | viability [4] 78.5% | viability [5] 75.8% | inhibition [6] 2.72% | RAM network inhibition [7] 5.79%

O=C(Nc1ccncc1)c1cccs1
inactive: growth inhibition [1] -6.22% | growth inhibition [2] 4.99% | viability increase [3] -2.27% | viability [4] 105% | viability [5] 95.2% | inhibition [6] 1.87% | RAM network inhibition [7] 0.93%

Cc1cccc(N(C(=O)Nc2ccccc2)C2=NCC(C)S2)c1 (stereo unspecified)
inactive: growth inhibition [1] -14.6% | growth inhibition [2] -6.9% | viability increase [3] 0.22% | viability [4] 103% | viability [5] 94.4% | inhibition [6] -0.8% | RAM network inhibition [7] 2.52%

CCOC(=O)CNC(=O)C(NC(=O)C1CCC(C)CC1)C(C)CC (stereo unspecified)
inactive: growth inhibition [1] 0.975% | growth inhibition [2] -17.8% | viability increase [3] -1.73% | viability [4] 98.8% | viability [5] 98% | inhibition [6] 0.95% | RAM network inhibition [7] 0.93%

O=C(c1ccc(=O)[nH]c1)N(Cc1ccco1)C1(C(=O)NC2CCCCC2)CCCCC1
inactive: growth inhibition [1] -20% | growth inhibition [2] -18.9% | viability increase [3] -3.3% | viability [4] 97.2% | viability [5] 92.5% | inhibition [6] 0.61% | RAM network inhibition [7] 1.87%

CC(C)N(C(=O)CN(C#N)c1nc(N(C)C)nc(N(C)C)n1)c1ccccc1
inactive: growth inhibition [1] -16.1% | growth inhibition [2] -7.49% | viability increase [3] -2.51% | viability [4] 100% | viability [5] 106% | inhibition [6] 2.33% | RAM network inhibition [7] 4.46%
